Test results: ChEMBL document CHEMBL4038284, “Synthesis of novel quinoline-based 4,5-dihydro-1H-pyrazoles as potential anticancer, antifungal, antibacterial and antiprotozoal agents” (Eur J Med Chem, 2017)
Active and inactive are the calls of the source. The calls are words filed in the database; no cut-off is given here.

Key:
[1] = test system: NCI-H460; assay: Growth inhibition of human NCI-H460 cells at 10 uM incubated for 48 hrs by sulforhodamine B assay; type: functional, cell-based
Method in brief: (§1)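 NCI 60-line panel, single 10 μM dose. Cells were grown in RPMI-1640 with 5% FBS and 2 mM L-glutamine and pre-incubated 24 h before compound addition (DMSO stock). Exposure was 48 h at 37 °C, 5% CO2. Cells were fixed with cold TCA (10% final), stained with 0.4% SRB, bound dye dissolved in 10 mM Tris base, A515 read. Growth was taken relative to time-zero and untreated control plates.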

[2] = test system: OVCAR-5; assay: Growth inhibition of human OVCAR5 cells at 10 uM incubated for 48 hrs by sulforhodamine B assay; type: functional, cell-based; method in brief: as §1
[3] = test system: CCRF-CEM; assay: Growth inhibition of human CCRF-CEM cells incubated for 48 hrs by sulforhodamine B assay; type: functional; conditions: for CC50: read-out: LC50 (the source's name)
Method in brief: (§2)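 NCI 60-line screen. Cells in RPMI-1640 with 5% FBS and 2 mM L-glutamine, preincubated 24 h, then time-zero plates TCA-fixed. Compounds from DMSO stocks given at five final concentrations (100, 10, 1.0, 0.1, 0.01 µM) for 48 h at 37 °C, 5% CO2. Cells fixed with 10% TCA, SRB-stained, read at 515 nm. GI50 is the concentration giving 50% lower net protein increase versus control.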

[4] = test system: K562; assay: Growth inhibition of human K562 cells incubated for 48 hrs by sulforhodamine B assay; type: functional; conditions: K562, 48 h; for CC50: read-out: LC50 (the source's name); method in brief: as §2
[5] = test system: SR; assay: Growth inhibition of human SR cells incubated for 48 hrs by sulforhodamine B assay; type: functional; conditions: for CC50: read-out: LC50 (the source's name); method in brief: as §2
[6] = test system: A549; assay: Growth inhibition of human A549/ATCC cells incubated for 48 hrs by sulforhodamine B assay; type: functional; conditions: A549, 48 h; method in brief: as §2
[7] = test system: HOP-62; assay: Growth inhibition of human HOP62 cells incubated for 48 hrs by sulforhodamine B assay; type: functional; conditions: HOP-62, 48 h; for CC50: read-out: LC50 (the source's name)
Method in brief: (§3)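 NCI five-dose SRB assay (100, 10, 1.0, 0.1, 0.01 µM) with 48 h exposure in RPMI-1640 with 5% FBS and 2 mM L-glutamine. Cells fixed with TCA and stained with SRB, read at 515 nm. GI50 is the concentration where [(Ti−Tz)/(C−Tz)]×100 = 50.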

[8] = test system: NCI-H460; assay: Growth inhibition of human NCI-H460 cells incubated for 48 hrs by sulforhodamine B assay; type: functional; conditions: NCI-H460, 48 h; for CC50: read-out: LC50 (the source's name)
Method in brief: (§4)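 Five-dose NCI SRB assay at 100, 10, 1.0, 0.1 and 0.01 μM for 48 h at 37 °C, 5% CO2. Medium was RPMI-1640 with 5% FBS and 2 mM glutamine. Time-zero plates were TCA-fixed at compound addition, A515 read after SRB staining. GI50 was solved from [(Ti−Tz)/(C−Tz)]×100 = 50. Values beyond the tested range are given as > or <.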

[9] = test system: NCI-H522; assay: Growth inhibition of human NCI-H522 cells incubated for 48 hrs by sulforhodamine B assay; type: functional; conditions: NCI-H522, 48 h; for CC50: read-out: LC50 (the source's name); method in brief: as §2
[10] = test system: HCC 2998; assay: Growth inhibition of human HCC2998 cells incubated for 48 hrs by sulforhodamine B assay; type: functional; conditions: HCC 2998, 48 h; for CC50: read-out: LC50 (the source's name); method in brief: as §2
[11] = test system: KM12; assay: Growth inhibition of human KM12 cells incubated for 48 hrs by sulforhodamine B assay; type: functional; conditions: KM12, 48 h; method in brief: as §4
[12] = test system: SF-539; assay: Growth inhibition of human SF539 cells incubated for 48 hrs by sulforhodamine B assay; type: functional; conditions: SF-539, 48 h; for CC50: read-out: LC50 (the source's name)
Method in brief: (§5)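 NCI-60 panel cells grown in RPMI-1640 with 5% FBS and 2 mM L-glutamine, preincubated 24 h at 37 °C/5% CO2. Time-zero plates were TCA-fixed at compound addition. DMSO stocks were diluted in medium and tested at five final concentrations (100, 10, 1.0, 0.1, 0.01 µM) for 48 h. Cells were TCA-fixed, stained with SRB and read at 515 nm. GI50 = 50% lower net protein increase versus control.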

[13] = test system: SNB-75; assay: Growth inhibition of human SNB75 cells incubated for 48 hrs by sulforhodamine B assay; type: functional; conditions: SNB-75, 48 h; for CC50: read-out: LC50 (the source's name); method in brief: as §2
[14] = test system: LOX IMVI; assay: Growth inhibition of human LOXIMVI cells incubated for 48 hrs by sulforhodamine B assay; type: functional; conditions: for CC50: read-out: LC50 (the source's name); method in brief: as §4
[15] = test system: SK-MEL-5; assay: Growth inhibition of human SK-MEL-5 cells incubated for 48 hrs by sulforhodamine B assay; type: functional; conditions: SK-MEL-5, 48 h; for CC50: read-out: LC50 (the source's name); method in brief: as §2
[16] = test system: UACC-257; assay: Growth inhibition of human UACC257 cells incubated for 48 hrs by sulforhodamine B assay; type: functional; conditions: UACC-257, 48 h; for CC50: read-out: LC50 (the source's name); method in brief: as §5
[17] = test system: OVCAR-5; assay: Growth inhibition of human OVCAR5 cells incubated for 48 hrs by sulforhodamine B assay; type: functional; conditions: OVCAR-5, 48 h; for CC50: read-out: LC50 (the source's name); method in brief: as §2
[18] = test system: 786-0; assay: Growth inhibition of human 786-0 cells incubated for 48 hrs by sulforhodamine B assay; type: functional; conditions: 786-0, 48 h; method in brief: as §3
[19] = test system: ACHN; assay: Growth inhibition of human ACHN cells incubated for 48 hrs by sulforhodamine B assay; type: functional; conditions: for CC50: read-out: LC50 (the source's name); method in brief: as §2
[20] = test system: RXF 393; assay: Growth inhibition of human RXF393 cells incubated for 48 hrs by sulforhodamine B assay; type: functional; conditions: RXF 393, 48 h; for CC50: read-out: LC50 (the source's name); method in brief: as §4
[21] = test system: PC-3; assay: Growth inhibition of human PC3 cells incubated for 48 hrs by sulforhodamine B assay; type: functional; conditions: PC-3, 48 h; for CC50: read-out: LC50 (the source's name); method in brief: as §4
[22] = test system: MDA-MB-231; assay: Growth inhibition of human MDA-MB-231 cells incubated for 48 hrs by sulforhodamine B assay; type: functional; conditions: MDA-MB-231, 48 h; method in brief: as §4
[23] = test system: T47D; assay: Growth inhibition of human T47D cells incubated for 48 hrs by sulforhodamine B assay; type: functional; conditions: for CC50: read-out: LC50 (the source's name); method in brief: as §5
[24] = test system: MDA-MB-468; assay: Growth inhibition of human MDA-MB-468 cells incubated for 48 hrs by sulforhodamine B assay; type: functional; conditions: MDA-MB-468, 48 h; method in brief: as §4
[25] = test system: Cryptococcus neoformans; assay: Growth inhibition of Cryptococcus neoformans ATCC 32264 at 62.5 ug/ml incubated for 48 hrs under dark condition by broth microdilution method relative to control; type: functional; conditions: ATCC 32264, 48 h, read-out: GI
Method in brief: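 CLSI M27-A3 broth microdilution in RPMI-1640, DMSO ≤1%. Inoculum 1-5 × 10^3 CFU/mL. Incubated 48 h at 30 °C, dark. % inhibition = 100 − (OD405 test − sterility control)/(OD405 growth control − sterility control), with growth and sterility control wells. Triplicate.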

[26] = test system: Staphylococcus aureus; assay: Antibacterial activity against methicillin-sensitive Staphylococcus aureus ATCC 25923 after 24 hrs by resazurin dye based microdilution assay; type: functional; conditions: ATCC 25923, 24 h
Method in brief: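 MIC taken as the lowest concentration giving visible inhibition and/or by resazurin (1 mg/mL). Gentamicin was the control. Run in duplicate, repeated at least three times.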

[27] = read-out: LC50 (the source's name)

COc1cc(C(=O)/C=C/c2cccc(Nc3ccnc4cc(Cl)ccc34)c2)cc(OC)c1OC
growth inhibition (GI) [1]: Active | growth inhibition (GI) [2]: Active | GI50 [3]: 360 nM | CC50 [3]: > 100000 nM | GI50 [4]: 400 nM | CC50 [4]: > 100000 nM | GI50 [5]: 320 nM | CC50 [5]: > 100000 nM | GI50 [6]: 1480 nM | LC50 (concentration giving 50% net cell kill) [6]: 11500 nM | GI50 [7]: 680 nM | CC50 [7]: 6060 nM | GI50 [8]: 1910 nM | CC50 [8]: > 100000 nM | GI50 [9]: 590 nM | CC50 [9]: 6230 nM | GI50 [10]: 1720 nM | CC50 [10]: 5990 nM | GI50 [11]: 440 nM | GI50 [12]: 1360 nM | CC50 [12]: 5270 nM | GI50 [13]: 1310 nM | CC50 [13]: > 100000 nM | GI50 [14]: 370 nM | CC50 [14]: 3950 nM | GI50 [15]: 1380 nM | CC50 [15]: 5180 nM | GI50 [16]: 1430 nM | CC50 [16]: 6530 nM | GI50 [17]: 1700 nM | CC50 [17]: 6370 nM | GI50 [18]: 560 nM | LC50 [18]: 4890 nM | GI50 [19]: 1240 nM | CC50 [19]: 4990 nM | GI50 [20]: 1080 nM | CC50 [20]: 5670 nM | GI50 [21]: 1480 nM | CC50 [21]: > 100000 nM | GI50 [22]: 1810 nM | GI50 [23]: 1220 nM | CC50 [23]: 8260 nM | GI50 [24]: 1130 nM | inhibition of growth at 62.5 µg/mL [25]: 6.09% | MIC [26]: > 1000 µg/mL

COc1ccc(C(=O)/C=C/c2cccc(Nc3ccnc4cc(Cl)ccc34)c2)cc1
growth inhibition (GI) [1]: Active | growth inhibition (GI) [2]: Active | GI50 [3]: 2880 nM | CC50 [3]: > 100000 nM | GI50 [4]: 1640 nM | CC50 [4]: 83800 nM | GI50 [5]: 490 nM | CC50 [5]: > 100000 nM | GI50 [6]: 2780 nM | LC50 (concentration giving 50% net cell kill) [6]: > 100000 nM | GI50 [7]: 1440 nM | CC50 [7]: > 100000 nM | GI50 [8]: 2230 nM | CC50 [8]: > 100000 nM | GI50 [9]: 1880 nM | CC50 [9]: > 100000 nM | CC50 [10]: > 100000 nM | GI50 [11]: 2450 nM | CC50 [11, 27]: > 100000 nM | GI50 [12]: 1700 nM | CC50 [12]: > 100000 nM | GI50 [13]: 1510 nM | CC50 [13]: > 100000 nM | GI50 [14]: 1580 nM | CC50 [14]: > 100000 nM | GI50 [15]: 1320 nM | CC50 [15]: > 100000 nM | GI50 [16]: 2070 nM | CC50 [16]: > 100000 nM | GI50 [17]: 2600 nM | CC50 [17]: > 100000 nM | GI50 [18]: 1480 nM | LC50 [18]: 77700 nM | GI50 [19]: 1730 nM | CC50 [19]: > 100000 nM | GI50 [20]: 1820 nM | CC50 [20]: > 100000 nM | GI50 [21]: 2510 nM | CC50 [21]: > 100000 nM | GI50 [22]: 1910 nM | CC50 [22, 27]: > 100000 nM | GI50 [23]: 660 nM | CC50 [23]: > 100000 nM | GI50 [24]: 580 nM | CC50 [24, 27]: > 100000 nM | inhibition of growth at 62.5 µg/mL [25]: 13.9% | MIC [26]: > 1000 µg/mL
